The results in this text go back to ChEMBL document CHEMBL1921672, “Design, synthesis, and qualitative structure-activity evaluations of novel β-secretase inhibitors as potential Alzheimer's drug leads” (J Med Chem, 2011).

A short description of data set [1]: Aqueous solubility of the compound. In kind it is physicochemical. The conditions noted are these: water. The procedure, abridged:
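Solubility estimated by HPLC. Salt sonicated 48 h in water, filtered through 0.45 μm, injected after a five-point calibration (1.44–18.0 mg/mL standards in acetonitrile/methanol 50:50 v/v; least-squares linear fit; triplicate injections). Reversed-phase C18 column, UV detection at 280 nm. Solubility taken where recovery began to fall with rising concentration.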

The target of data set [2] is T1, Beta-secretase 1 (Homo sapiens, UniProt P56817). Briefly: Inhibition of BACE1 expressing APP Swedish mutant using rhodamine-labeled EVNLDAEFK-quencher as substrate after 60 mins by Michaelis-Menten equation. The gist of the method: (§1)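 Same FRET set-up (750 nM peptide substrate, KM 20 μM, 1 U/mL enzyme, pH 4.5 acetate, 60 min, 25 °C). Apparent KI derived from steady-state rates with and without inhibitor (vI, v0), then converted to absolute KI by correcting for substrate concentration and KM.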

The target of data set [3] is T2, Beta-secretase 2 (Homo sapiens, UniProt Q9Y5Z0). In words: Inhibition of BACE2 expressing APP Swedish mutant using rhodamine-labeled EVNLDAEFK-quencher as substrate after 60 mins by Michaelis-Menten equation. The procedure, abridged:
as §1

Data set [4] has as its target T1, Beta-secretase 1. Briefly: Inhibition of BACE1 expressing APP Swedish mutant using rhodamine-labeled EVNLDAEFK-quencher as substrate after 60 mins by FRET analysis.
Data set [5] can be described thus: Selectivity ratio of IC50 for BACE2 to IC50 for BACE1.
The target of data set [6] is T1, Beta-secretase 1. In words: Inhibition of BACE1 in human H4 cells expressing APP Swedish K595N and M596L double mutant assessed as inhibition of amyloid beta (1 to 40) production after 24 hrs by whole cell assay. Format: cell-based. The conditions noted are these: pooled result: one value given for 2 cell lines, strains, targets or settings. The procedure, abridged: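 H4 neuroglioma cells carrying human APP K595N/M596L, seeded at 2 × 10⁵ cells/well and grown 24 h, then given increasing compound concentrations overnight (1% DMSO negative control). Medium Aβ40 or Aβ42 measured by sandwich immunoassay: biotinylated 4G8 plus C-terminal-specific rabbit antibodies, electrochemiluminescence read-out. Viability checked by MTT (0.5 mg/mL, 3 h, 570 nm). EC50 as mean of ≥3 experiments ± SD.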

The target in data set [7] is T2, Beta-secretase 2. In words: Inhibition of BACE2 expressing APP Swedish mutant using rhodamine-labeled EVNLDAEFK-quencher as substrate after 60 mins by FRET analysis.

T1 sequence (P56817 whole entry): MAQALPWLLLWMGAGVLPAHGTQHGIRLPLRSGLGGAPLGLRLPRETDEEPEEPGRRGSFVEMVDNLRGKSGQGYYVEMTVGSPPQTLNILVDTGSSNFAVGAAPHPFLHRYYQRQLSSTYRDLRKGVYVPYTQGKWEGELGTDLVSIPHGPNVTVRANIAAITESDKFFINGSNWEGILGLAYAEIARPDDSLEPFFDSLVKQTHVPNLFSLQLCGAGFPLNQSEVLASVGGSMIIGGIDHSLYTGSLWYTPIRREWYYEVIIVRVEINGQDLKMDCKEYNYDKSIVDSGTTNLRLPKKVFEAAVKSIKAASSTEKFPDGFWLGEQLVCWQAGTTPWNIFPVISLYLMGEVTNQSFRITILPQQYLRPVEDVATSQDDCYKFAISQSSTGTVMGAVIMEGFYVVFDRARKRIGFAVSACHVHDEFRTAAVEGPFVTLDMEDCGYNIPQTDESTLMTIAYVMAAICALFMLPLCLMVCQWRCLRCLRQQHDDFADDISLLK
T2 sequence (Q9Y5Z0 63-518 limits assumed, stated change not applied): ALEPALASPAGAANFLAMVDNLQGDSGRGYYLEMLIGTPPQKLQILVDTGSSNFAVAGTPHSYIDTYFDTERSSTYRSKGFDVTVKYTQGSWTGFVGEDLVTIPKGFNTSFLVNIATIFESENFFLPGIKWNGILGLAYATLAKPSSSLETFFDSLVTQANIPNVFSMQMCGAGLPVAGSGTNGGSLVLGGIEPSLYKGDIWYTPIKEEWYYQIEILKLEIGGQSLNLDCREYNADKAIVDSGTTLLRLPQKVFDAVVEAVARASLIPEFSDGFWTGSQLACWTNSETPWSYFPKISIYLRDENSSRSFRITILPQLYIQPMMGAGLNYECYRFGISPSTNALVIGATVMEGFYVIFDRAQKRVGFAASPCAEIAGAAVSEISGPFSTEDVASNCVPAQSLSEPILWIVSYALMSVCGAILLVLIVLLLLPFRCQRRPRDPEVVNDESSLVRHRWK

Regarding `Cl.Fc1ccc2nc(-c3cccc(-c4cn5ccc(F)cc5n4)c3)[nH]c2c1`, in data set [1], the solubility amounted to 10000 µg/mL.

Take `COc1ccc2nc(-c3cccc(-c4nc5ccccn5c4NC(C)(C)C)c3)[nH]c2c1`: the Ki at Beta-secretase 1 [2] was determined as 253 nM; at Beta-secretase 2 [3] it was 4000 nM. Further, the IC50 at Beta-secretase 1 [4] turned out to be 178 nM; against Beta-secretase 2 [7] it was 4120 nM. For the same compound, the Ratio IC50 in data set [5] amounted to 23. The half-maximal effective concentration (EC50) at Beta-secretase 1 [6] worked out at 310 nM.

As for `C[C@H](NC(=O)c1cc(-c2nc(-c3ccccc3)c[nH]2)cc(N(C)S(C)(=O)=O)c1)c1ccccc1`, the values for the Ki at Beta-secretase 1 [2] and on Beta-secretase 2 [3] were 304 nM and 1730 nM, respectively. In addition, the IC50 turned out to be 315 nM against Beta-secretase 1 [4] and 1790 nM against Beta-secretase 2 [7]. In addition, the EC50 on Beta-secretase 1 [6] stood at 450 nM.

With `C[C@H](NC(=O)c1cc(-c2nc3cc(F)ccc3[nH]2)cc(N(C)S(C)(=O)=O)c1)c1ccccc1`, the values for the Ki at Beta-secretase 1 [2] and at Beta-secretase 2 [3] were 758 nM and 2070 nM, respectively. Further, the IC50 amounted to 786 nM at Beta-secretase 1 [4] and 2130 nM against Beta-secretase 2 [7]. In addition, the Ratio IC50 in data set [5] stood at 5. At Beta-secretase 1 [6], the concentration giving a half-maximal response (EC50) amounted to 230 nM.

For `c1cc(-c2cn3ccccc3n2)cc(-c2nc3ccccc3[nH]2)c1`, the values for the Ki on Beta-secretase 1 [2] and on Beta-secretase 2 [3] were 926 nM and 3780 nM, respectively. In addition, the IC50 on Beta-secretase 1 [4] amounted to 961 nM; on Beta-secretase 2 [7], 3890 nM. On Beta-secretase 1 [6], the EC50 worked out at 1550 nM.

Turning to `C[C@H](NC(=O)c1cc(-c2nc3ccccc3[nH]2)cc(N(C)S(C)(=O)=O)c1)c1ccccc1`, the Ki is 1040 nM on Beta-secretase 1 [2] and 2070 nM at Beta-secretase 2 [3]. Further, the IC50 came out at 1080 nM against Beta-secretase 1 [4] and 2130 nM on Beta-secretase 2 [7].

For the compound `CC(C)(C)Nc1c(-c2ccc(-c3nc4ccccc4[nH]3)cc2)nc2ccccn12`, the Ki on Beta-secretase 1 [2] worked out at 5310 nM; on Beta-secretase 2 [3], 5510 nM. The IC50 against Beta-secretase 1 [4] was determined as 5510 nM; against Beta-secretase 2 [7], 5680 nM.

`CC(C)(C)Nc1c(-c2ccc(-c3nc4ccc(F)cc4[nH]3)cc2)nc2ccccn12`: the figures for the Ki at Beta-secretase 1 [2] and at Beta-secretase 2 [3] were 2390 nM and 3620 nM, respectively. Also, the results for the IC50 against Beta-secretase 1 [4] and against Beta-secretase 2 [7] were 2480 nM and 3720 nM, respectively.

Turning to `CC(C)(C)Nc1c(-c2cccc(-c3nc4ccc(F)cc4[nH]3)c2)nc2ccccn12`, the results for the Ki at Beta-secretase 1 [2] and on Beta-secretase 2 [3] were 301 nM and 4110 nM, respectively. For the same compound, the figures for the IC50 on Beta-secretase 1 [4] and against Beta-secretase 2 [7] were 312 nM and 4230 nM, respectively. The EC50 on Beta-secretase 1 [6] came out at 930 nM.

Turning to `Fc1ccc2nc(-c3cccc(-c4cn5ccc(F)cc5n4)c3)[nH]c2c1` [listing 1 of 2 here], the Ki on Beta-secretase 1 [2] came out at 17 nM; at Beta-secretase 2 [3] it was 3570 nM. The IC50 amounted to 18 nM on Beta-secretase 1 [4] and 3670 nM on Beta-secretase 2 [7]. Also, the EC50 at Beta-secretase 1 [6] worked out at 37 nM.

As to `C[C@H](NC(=O)c1cc(-c2ncc(-c3cccc(F)c3)[nH]2)cc(N(C)S(C)(=O)=O)c1)c1ccccc1`, the values for the Ki at Beta-secretase 1 [2] and on Beta-secretase 2 [3] were 180 nM and 1820 nM, respectively. The half-maximal inhibitory concentration (IC50) on Beta-secretase 1 [4] is 187 nM; at Beta-secretase 2 [7], 1870 nM.

In the case of `CC(C)(C)Nc1c(-c2cccc(-c3nc4ccccc4[nH]3)c2)nc2ccccn12`, the figures for the Ki on Beta-secretase 1 [2] and on Beta-secretase 2 [3] were 495 nM and 3670 nM, respectively. The IC50 on Beta-secretase 1 [4] came out at 514 nM; on Beta-secretase 2 [7], 3780 nM.

Turning to `COc1ccc2nc(-c3ccc(-c4nc5ccccn5c4NC(C)(C)C)cc3)[nH]c2c1`, the results for the Ki on Beta-secretase 1 [2] and on Beta-secretase 2 [3] were 2160 nM and 2810 nM, respectively. The IC50 at Beta-secretase 1 [4] was found to be 2240 nM; against Beta-secretase 2 [7], 2900 nM. For the same compound, the Ratio IC50 in data set [5] stood at 1.3. Further, the EC50 at Beta-secretase 1 [6] was 2410 nM.

On to `COc1cccc(-c2c[nH]c(-c3cc(C(=O)N[C@@H](C)c4ccccc4)cc(N(C)S(C)(=O)=O)c3)n2)c1`, for which the figures for the Ki at Beta-secretase 1 [2] and at Beta-secretase 2 [3] were 62 nM and 2280 nM, respectively. In addition, the IC50 came to 77 nM against Beta-secretase 1 [4] and 2350 nM against Beta-secretase 2 [7]. Further, the EC50 on Beta-secretase 1 [6] is 179 nM.

For `Fc1ccc2nc(-c3cccc(-c4cn5ccc(F)cc5n4)c3)[nH]c2c1` [listing 2 of 2 here], the Ratio IC50 in data set [5] was 204.

Regarding `COc1cccc(-c2cnc(-c3cc(C(=O)N[C@@H](C)c4ccccc4)cc(N(C)S(C)(=O)=O)c3)[nH]2)c1`, the Ratio IC50 in data set [5] amounted to 30.

Take `COc1ccc2nc(-c3cccc(-c4cn5ccccc5n4)c3)[nH]c2c1`: the Ki on Beta-secretase 1 [2] is 25 nM; on Beta-secretase 2 [3] it was 3220 nM. The IC50 stood at 26 nM on Beta-secretase 1 [4] and 3320 nM on Beta-secretase 2 [7]. Besides, on Beta-secretase 1 [6], the concentration for a half-maximal effect (EC50) turned out to be 30 nM.

Take `Fc1ccc2nc(-c3cccc(-c4cn5ccccc5n4)c3)[nH]c2c1`: the figures for the Ki at Beta-secretase 1 [2] and on Beta-secretase 2 [3] were 34 nM and 3080 nM, respectively. Besides, the IC50 against Beta-secretase 1 [4] worked out at 35 nM; against Beta-secretase 2 [7], 3170 nM. In addition, at Beta-secretase 1 [6], the EC50 worked out at 120 nM.

`COc1ccc2[nH]c(-c3cc(C(=O)N[C@@H](C)c4ccccc4)cc(N(C)S(C)(=O)=O)c3)nc2c1`: the Ki on Beta-secretase 1 [2] is 525 nM; at Beta-secretase 2 [3] it was 2350 nM. In addition, the IC50 on Beta-secretase 1 [4] was found to be 545 nM; against Beta-secretase 2 [7] it was 2420 nM. In data set [5], the Ratio IC50 is 5.
